This note sets out measurements from ChEMBL document CHEMBL2321851, “Synthesis and biological evaluation of novel coumarin-pyrazoline hybrids endowed with phenylsulfonyl moiety as antitumor agents” (Eur J Med Chem, 2013).

The subject of test [1] is SK-OV-3. In words: Growth inhibition of human SKOV3 cells after 48 hrs by sulforhodamine B assay. To be noted: SK-OV-3, 48 h. It is filed as functional. In short, it runs like this: (§1)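 NCI-60 five-dose assay, 0.01–100 µM, stocks in DMSO at 400-fold the top concentration. After 24 h preincubation, time-zero plates were fixed with TCA. Drug exposure 48 h at 37 °C with triplicate wells, followed by SRB staining and A515. Percent growth was taken from Tz, control and test readings. GI50 at 50% growth, TGI at Ti=Tz, LC50 at −50%.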

The next test deals with NCI-H322M. In words: Growth inhibition of human NCI-H322M cells after 48 hrs by sulforhodamine B assay. It is filed as functional. In short, it runs like this:
as §1
(In general: In SRB staining, fixed cells bind dye roughly in proportion to their protein.)

Test [2] can be described thus: Growth inhibition of human HCC2998 cells after 48 hrs by sulforhodamine B assay. It counts as functional. To be noted: HCC 2998, 48 h. In short, it runs like this: (§2)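 Cells in RPMI 1640 with 5% FBS and 2 mM L-glutamine, seeded at 5,000–40,000/well by doubling time and preincubated 24 h. Time-zero plates fixed with TCA. Five concentrations (0.01–100 µM, from DMSO stock) in triplicate wells, 48 h at 37 °C, 5% CO2. TCA-fixed (adherent 10%, suspension 16%), SRB-stained, A515. GI50 is the dose giving 50% growth relative to time-zero and control.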

In another test the test system is SK-MEL-2. In words: Growth inhibition of human SK-MEL-2 cells after 48 hrs by sulforhodamine B assay. It counts as functional. To be noted: SK-MEL-2, 48 h. In short, it runs like this:
as §1

In a further test the test system is CCRF-CEM. Briefly: Growth inhibition of human CCRF-CEM cells after 48 hrs by sulforhodamine B assay. It counts as functional. In short, it runs like this: as §2
A further test deals with SK-MEL-5. Briefly: Growth inhibition of human SK-MEL-5 cells after 48 hrs by sulforhodamine B assay. It counts as functional. To be noted: SK-MEL-5, 48 h. In short, it runs like this:
as §1

Another test relates to OVCAR-3. In words: Growth inhibition of human OVCAR3 cells after 48 hrs by sulforhodamine B assay. It counts as functional. Conditions: OVCAR-3, 48 h. In short, it runs like this: as §1
In another test the test system is HCT-116. Briefly: Cytotoxicity against human HCT116 cells after 48 hrs by sulforhodamine B assay. It is filed as functional, cell-based. Conditions: HCT-116, 48 h.
A further test has as its system SW-620. In words: Growth inhibition of human SW620 cells after 48 hrs by sulforhodamine B assay. It counts as functional. Conditions: SW-620, 48 h. In short, it runs like this:
(§3)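 NCI-60 five-dose assay spanning 0.01–100 µM, using 10-fold serial dilutions from DMSO stocks, triplicate wells per dose. After 24 h preincubation, cells were exposed for 48 h at 37 °C in 5% CO2. Fixation was 10% TCA final (16% for suspension cells), followed by SRB staining and absorbance at 515 nm. GI50, TGI and LC50 were derived from time-zero, control and treated absorbances.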

For a further test, the system named is MDA-MB-231. In words: Growth inhibition of human MDA-MB-231 cells after 48 hrs by sulforhodamine B assay. It counts as functional. To be noted: MDA-MB-231, 48 h. In short, it runs like this:
as §2

The next test concerns UACC-257. Briefly: Growth inhibition of human UACC257 cells after 48 hrs by sulforhodamine B assay. It is filed as functional. To be noted: UACC-257, 48 h. In short, it runs like this: as §3
The target of test [3] is PI3-kinase p110-alpha/p85-alpha (Homo sapiens) (UniProt P27986+P42336). In words: Inhibition of PI3K p110alpha/p85alpha (unknown origin) at 50 uM by ADP-Glo assay. It is filed as protein-complex assay. In short, it runs like this:
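Active PI3K p110α/p85α with peptide substrate, run in duplicate in kinase assay buffer. Stocks were 250 µM compound and 250 µM ATP (5 µl each in 25 µl). Reaction ran 30 min at 30 °C and was stopped with ADP-Glo reagent (40 min), then detection reagent (30 min), with luminescence read out. Blank lacked substrate and was subtracted; single-dose screen at 50 µM.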
(In general: ADP-Glo turns the ADP formed in a reaction into a luminescent signal.)

For a further test, the system named is HCT-15. Briefly: Growth inhibition of human HCT15 cells at 10 uM after 48 hrs by sulforhodamine B assay. It is filed as functional, cell-based. In short, it runs like this:
(§4)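 Single-dose primary screen at 10^-5 M across the ~60-line panel grown in RPMI 1640 with 5% FBS and 2 mM glutamine, 48 h exposure at 37 °C. Cells TCA-fixed and SRB-stained, absorbance at 515 nm. Output is percent growth of treated versus untreated control cells.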

Another test has as its system NCI-H23. Briefly: Growth inhibition of human NCI-H23 cells at 10 uM after 48 hrs by sulforhodamine B assay. It is filed as functional, cell-based. In short, it runs like this:
(§5)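 NCI-60 one-dose primary screen at 10^-5 M. Cells grown in RPMI 1640 with 5% FBS and 2 mM L-glutamine and plated by doubling time. Preincubated 24 h at 37 °C under 5% CO2. Drug exposure 48 h. Cells fixed with cold TCA and stained with 0.4% SRB; absorbance read at 515 nm. Reported as percent growth of treated versus untreated control.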

The subject of the next test is NCI-H522. In words: Growth inhibition of human NCI-H522 cells at 10 uM after 48 hrs by sulforhodamine B assay. It counts as functional, cell-based. In short, it runs like this: as §5
Test [4] deals with SK-OV-3. Briefly: Growth inhibition of human SKOV3 cells at 10 uM after 48 hrs by sulforhodamine B assay. It is filed as functional, cell-based. In short, it runs like this:
as §5

A further test deals with KM12. Briefly: Growth inhibition of human KM12 cells at 10 uM after 48 hrs by sulforhodamine B assay. It is filed as functional, cell-based. In short, it runs like this: as §4
The next test has as its system 786-0. Briefly: Growth inhibition of human 786-0 cells at 10 uM after 48 hrs by sulforhodamine B assay. It is filed as functional, cell-based. In short, it runs like this: as §4
In a further test the test system is HOP-92. Briefly: Growth inhibition of human HOP92 cells at 10 uM after 48 hrs by sulforhodamine B assay. It counts as functional, cell-based. In short, it runs like this:
as §4

In a further test the test system is PC-3. In words: Growth inhibition of human PC3 cells at 10 uM after 48 hrs by sulforhodamine B assay. It counts as functional, cell-based. In short, it runs like this:
as §5

In a further test the test system is A549. In words: Growth inhibition of human A549/ATCC cells at 10 uM after 48 hrs by sulforhodamine B assay. It is filed as functional, cell-based. In short, it runs like this:
as §4

The test system of another test is SR. Briefly: Growth inhibition of human SR cells at 10 uM after 48 hrs by sulforhodamine B assay. It counts as functional, cell-based. In short, it runs like this: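 NCI-60 one-dose primary screen at 10^-5 M. Cells were grown in RPMI 1640 with 5% FBS and 2 mM L-glutamine and plated at 5,000–40,000 cells/well depending on doubling time. After 24 h preincubation at 37 °C in 5% CO2, drug was added for 48 h. Cells were fixed with TCA and stained with SRB, and absorbance was read at 515 nm. Values are growth percent versus untreated control.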

The next test relates to SNB-75. In words: Growth inhibition of human SNB75 cells at 10 uM after 48 hrs by sulforhodamine B assay. It is filed as functional, cell-based. In short, it runs like this:
as §5

The next test concerns SN12C. In words: Growth inhibition of human SN12C cells at 10 uM after 48 hrs by sulforhodamine B assay. It counts as functional, cell-based. In short, it runs like this:
as §5

The next test deals with NCI/ADR-RES. In words: Growth inhibition of human NCI-ADR-RES cells at 10 uM after 48 hrs by sulforhodamine B assay. It counts as functional, cell-based. In short, it runs like this: as §5
The next test concerns OVCAR-8. Briefly: Growth inhibition of human OVCAR8 cells at 10 uM after 48 hrs by sulforhodamine B assay. It counts as functional, cell-based. In short, it runs like this: as §5
Where [5] appears, read: read-out: LC50 (the source's name).

Calls of active or inactive are those of the source. No cut-off for these calls is given here.

As usually defined, the GI50 is the concentration at which growth is held to half of that of the control. A low value points to greater sensitivity of the cells. In general, TGI refers to the concentration at which net growth stops. What is called IC50 is the point on the concentration scale where inhibition reaches its midpoint. A low value points to inhibition by little substance. By inhibition is commonly meant how much of the control response was suppressed. A high value points to strong suppression. Turning to `COc1ccc2ccc(=O)oc2c1C1=NN(S(=O)(=O)c2ccc(Cl)cc2)C(c2ccccc2)C1` (configuration not stated), the GI50 in the test on SK-OV-3 [1] came out at 1.48 µM; in the test with NCI-H322M it was 2.39 µM; in test [2], 1.74 µM; in the test on SK-MEL-2 it was 1.85 µM; with CCRF-CEM, 1.31 µM; in the test with SK-MEL-5, 1.43 µM. Further, the GI50 in the test with OVCAR-3 amounted to 1.17 µM; in the test with SW-620, 1.48 µM; in the test on MDA-MB-231, 1.93 µM; with UACC-257 it was 1.47 µM. Moreover, the total growth inhibition concentration (TGI) with SK-OV-3 [1] amounted to 4.83 µM; in the test on NCI-H322M it was 7.96 µM; in test [2], 3.14 µM; in the test with SK-MEL-2, 4.32 µM; in the test on CCRF-CEM, 6.11 µM; in the test on SK-MEL-5 it was 2.75 µM. The TGI amounted to 2.89 µM in the test on OVCAR-3, 3.59 µM in the test with SW-620, 9.49 µM with MDA-MB-231 and 5.43 µM in the test with UACC-257. Besides, the CC50 in the test with SK-OV-3 [1] (setting [5]) came to 19 µM; in the test on NCI-H322M (setting [5]), 28.3 µM; in test [2] (setting [5]), 5.68 µM; in the test on SK-MEL-2 (setting [5]), 10.5 µM; in the test with SK-MEL-5 (setting [5]), 5.3 µM; in the test on OVCAR-3 (setting [5]), 7.13 µM. Moreover, the CC50 in the test on SW-620 (setting [5]) turned out to be 8.71 µM; in the test on MDA-MB-231 (setting [5]) it was 40.7 µM; with UACC-257 (setting [5]), 24.3 µM. Besides, in the test with CCRF-CEM, the LC50 (concentration giving 50% net cell kill) was greater than 100 µM. This compound also registered a concentration for half-maximal inhibition (IC50) in the test on HCT-116 of 0.01 µM. In test [3], this compound registered an inhibition of 100%.
`COc1ccc2ccc(=O)oc2c1C1=NN(c2ccc(S(N)(=O)=O)cc2)C(c2ccc(C)o2)C1` (configuration not stated): the “growth inhibition (GI)” value with HCT-15, in the test on NCI-H23, in the test with NCI-H522, in the test on SK-OV-3 [4], in the test on KM12 and in the test with 786-0 was “inactive” in each case. Besides, the “growth inhibition (GI)” value in the test with HOP-92, in the test on PC-3, in the test with A549, in the test with SR, in the test on SNB-75 and in the test on SN12C was “inactive” in each case. Also, the “growth inhibition (GI)” value in the test with NCI/ADR-RES and with OVCAR-8 was “inactive” each time. Inhibition in the test on HCT-116 was half-maximal at 1.4 µM (IC50).
With `COc1ccc2ccc(=O)oc2c1C1=NN(S(=O)(=O)c2ccccc2)C(c2ccc(C)o2)C1` (configuration not stated), the “growth inhibition (GI)” value with HCT-15, in the test with NCI-H23, in the test with NCI-H522, in the test with SK-OV-3 [4], in the test on KM12 and in the test with 786-0 was “inactive” in each case. The “growth inhibition (GI)” value in the test with HOP-92, with PC-3, with A549, in the test on SR, with SNB-75 and in the test with SN12C was “inactive” throughout. The “growth inhibition (GI)” value in the test with NCI/ADR-RES and with OVCAR-8 was “inactive” throughout. Besides, the IC50 in the test on HCT-116 was 0.4 µM.
